Measurements as given in ChEMBL document CHEMBL4177578, “Synthesis, pharmacological activities and molecular docking studies of pyrazolyltriazoles as anti-bacterial and anti-inflammatory agents” (Bioorg Med Chem, 2017).
≈ marks a conversion by molar mass, not a printed value. Calls of active or inactive are those of the source. The calls are words filed in the database; no cut-off is given here.

Assays:
Assay type in all cases: functional
[1] = test system: Salmonella paratyphi; test: Antimicrobial activity against Salmonella paratyphi incubated for 12 to 16 hrs followed by plating in nutrient agar by tube dilution method
Method in brief: (§1)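 After 12-16 h at 37 °C in tube dilution (500 to 1.9 µg/mL; 1 mL inoculum at OD 0.2), the culture from each tube was plated on nutrient agar. MBC is the concentration at which cells are completely killed.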

[2] = Anti-inflammatory activity at 100 ug/ml using bovine serum albumin and egg albumin proteins incubated at 37 degC for 20 mins and then heated to 95 degC for 20 mins by UV-visible Spectrophotometry based protein denaturation method
Method in brief: (§2)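 Albumin (bovine serum or egg) at 1% in 50 mM sodium phosphate buffer pH 6.4. Mixture is 0.1 ml test sample (1 mg/ml) plus 0.2 ml albumin, made to 5 ml with buffer. Held 37 °C for 20 min, then 95 °C for 20 min. Cooled to room temperature, turbidity read at 660 nm. % inhibition = (Abs control − Abs sample)/Abs control × 100. Triplicate, averaged.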

[3] = test system: Staphylococcus aureus; test: Antimicrobial activity against Staphylococcus aureus at 1 mg/ml incubated for 20 to 30 mins followed by incubation for 24 hrs at 37 degC by agar plate method
Method in brief: (§3)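 Agar well diffusion on nutrient agar. Plates swabbed with 60 µL inoculum; 8 mm wells loaded with 100 µL of compound at 1.0 mg/mL. Held 20–30 min at 4 °C for diffusion, then 24 h at 37 °C. Inhibition zone diameter read in mm. Triplicate.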

[4] = test system: Salmonella typhi; test: Antimicrobial activity against Salmonella typhi at 1 mg/ml incubated for 20 to 30 mins followed by incubation for 24 hrs at 37 degC by agar plate method; conditions: for diameter of the inhibition zone (DIZ): Salmonella enterica subsp. enterica serovar Typhi
Method in brief: (§4)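 Agar well diffusion on nutrient agar. Plates swabbed with 60 µL inoculum, 8 mm wells loaded with 100 µL sample at 1.0 mg/mL, streptomycin standard and control in separate wells. Plates held 20–30 min at 4 °C for diffusion, then 24 h at 37 °C. Zone diameter read in mm; triplicate.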

[5] = test system: Micrococcus luteus; test: Antimicrobial activity against Micrococcus luteus incubated for 12 to 16 hrs followed by plating in nutrient agar by tube dilution method
Method in brief: (§5)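 Tube dilution, serial from 500 to 1.9 µg/mL, plus drug-free control tube. Each tube inoculated with 1 mL culture at OD 0.2, incubated 37 °C for 12–16 h. MIC is the lowest concentration with no growth by turbidity. MBC is found by plating each tube on nutrient agar: the lowest concentration at which all cells are killed.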

[6] = Anti-inflammatory activity at 50 ug/ml using bovine serum albumin and egg albumin proteins incubated at 37 degC for 20 mins and then heated to 95 degC for 20 mins by UV-visible Spectrophotometry based protein denaturation method; method in brief: as §2
[7] = test system: Micrococcus luteus; test: Antimicrobial activity against Micrococcus luteus at 1 mg/ml incubated for 20 to 30 mins followed by incubation for 24 hrs at 37 degC by agar plate method; method in brief: as §3
[8] = test system: Salmonella paratyphi; test: Antimicrobial activity against Salmonella paratyphi at 1 mg/ml incubated for 20 to 30 mins followed by incubation for 24 hrs at 37 degC by agar plate method; conditions: for diameter of the inhibition zone (DIZ): Salmonella enterica subsp. enterica serovar Paratyphi A; method in brief: as §4
[9] = Anti-inflammatory activity using bovine serum albumin and egg albumin proteins incubated at 37 degC for 20 mins and then heated to 95 degC for 20 mins by UV-visible Spectrophotometry based protein denaturation method; method in brief: as §2
[10] = test system: Salmonella typhi; test: Antimicrobial activity against Salmonella typhi incubated for 12 to 16 hrs followed by plating in nutrient agar by tube dilution method; method in brief: as §1
[11] = test system: Micrococcus luteus; test: Antimicrobial activity against Micrococcus luteus incubated for 12 to 16 hrs by tube dilution method; method in brief: as §5
[12] = test system: Salmonella paratyphi; test: Antimicrobial activity against Salmonella paratyphi incubated for 12 to 16 hrs by tube dilution method
Method in brief: (§6)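 Broth tube dilution, two-fold serial dilutions from 500 to 1.9 µg/mL plus a drug-free control tube. Each tube inoculated with 1 mL culture at OD 0.2 (~McFarland standard), 37 °C for 12-16 h. Turbidity compared with the control tube. MIC is the lowest concentration giving complete growth inhibition.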

[13] = test system: Salmonella typhi; test: Antimicrobial activity against Salmonella typhi incubated for 12 to 16 hrs by tube dilution method; method in brief: as §6
[14] = Salmonella enterica subsp. enterica serovar Paratyphi A
[15] = Salmonella enterica subsp. enterica serovar Typhi
[16] = Salmonella enterica, read-out: DIZ

SMILES	MBC [1, 14]	inhibition [2]	diameter of the inhibition zone (DIZ) [3]	diameter of the inhibition zone (DIZ) [4]	MBC [5]	inhibition [6]	diameter of the inhibition zone (DIZ) [7]	diameter of the inhibition zone (DIZ) [8]	IC50 [9]	MBC [10, 15]	MIC [11]	MIC [12, 14]	MIC [13, 15]	further results
CCOC(=O)c1nnn(Cc2cn(-c3ccc(Cl)cc3)nc2-c2ccccc2)c1C(=O)OCC	inactive	inactive	inactive	inactive	inactive	inactive	inactive	inactive	Not Active	inactive	inactive	inactive	inactive	–
CCOC(=O)c1nnn(Cc2cn(-c3ccccc3)nc2-c2ccc(Cl)cc2)c1C(=O)OCC	inactive	inactive	inactive	inactive	inactive	inactive	inactive	inactive	Not Active	inactive	inactive	inactive	inactive	–
CN[C@@H]1[C@H](O[C@H]2[C@H](O[C@H]3[C@H](O)[C@@H](O)[C@H](N=C(N)N)[C@@H](O)[C@@H]3N=C(N)N)O[C@@H](C)[C@]2(O)C=O)O[C@@H](CO)[C@H](O)[C@H]1O [STREPTOMYCIN]	–	–	–	–	6.25 µg/mL (≈ 10.7 µM)	–	–	–	–	–	6.25 µg/mL (≈ 10.7 µM)	–	–	MBC ([1]; Salmonella enterica): 6.25 µg/mL (≈ 10.7 µM); zone of inhibition at 1000 µg/mL ([3]; read-out: DIZ): 20.3 mm; zone of inhibition at 1000 µg/mL [4, 16]: 27 mm; zone of inhibition at 1000 µg/mL ([7]; read-out: DIZ): 22.5 mm; zone of inhibition at 1000 µg/mL [8, 16]: 30 mm; MBC ([10]; Salmonella enterica): 6.25 µg/mL (≈ 10.7 µM); MIC ([12]; Salmonella enterica): 6.25 µg/mL (≈ 10.7 µM); MIC ([13]; Salmonella enterica): 6.25 µg/mL (≈ 10.7 µM)
CCOC(=O)c1nnn(Cc2cn(-c3ccc(C)cc3)nc2-c2ccccc2)c1C(=O)OCC	inactive	inactive	inactive	inactive	inactive	inactive	inactive	inactive	Not Active	inactive	inactive	inactive	inactive	–
Brc1ccc(-c2cn(Cc3cn(-c4ccccc4)nc3-c3ccccc3)nn2)cc1	inactive	inactive	inactive	inactive	inactive	inactive	inactive	inactive	Not Active	inactive	inactive	inactive	inactive	–
COc1ccc(-c2nn(-c3ccccc3)cc2CN=[N+]=[N-])cc1	inactive	inactive	inactive	inactive	inactive	inactive	inactive	inactive	Not Active	inactive	inactive	inactive	inactive	–
COc1ccc(-c2nn(-c3ccccc3)cc2Cn2cc(-c3ccccc3)nn2)cc1	inactive	inactive	inactive	inactive	inactive	inactive	inactive	inactive	Not Active	inactive	inactive	inactive	inactive	–
COc1ccc(-c2cn(Cc3cn(-c4ccccc4)nc3-c3ccccc3)nn2)c(C)c1	inactive	inactive	inactive	inactive	inactive	inactive	inactive	inactive	Not Active	inactive	inactive	inactive	inactive	–
Clc1ccc(-c2cn(Cc3cn(-c4ccccc4)nc3-c3ccccc3)nn2)cc1	inactive	inactive	inactive	inactive	inactive	inactive	inactive	inactive	Not Active	inactive	inactive	inactive	inactive	–
Cc1ccc(-c2nn(-c3ccccc3)cc2Cn2cc(-c3ccccc3)nn2)cc1	inactive	inactive	inactive	inactive	inactive	inactive	inactive	inactive	Not Active	inactive	inactive	inactive	inactive	–
[N-]=[N+]=NCc1cn(-c2ccc(Cl)cc2)nc1-c1ccccc1	inactive	inactive	inactive	inactive	inactive	inactive	inactive	inactive	Not Active	inactive	inactive	inactive	inactive	–
Cc1ccc(-c2cn(Cc3cn(-c4ccccc4)nc3-c3ccccc3)nn2)cc1	inactive	inactive	inactive	inactive	inactive	inactive	inactive	inactive	Not Active	inactive	inactive	inactive	inactive	–
COC(=O)c1nnn(Cc2cn(-c3ccc(C)cc3)nc2-c2ccccc2)c1C(=O)OC	inactive	inactive	inactive	inactive	inactive	inactive	inactive	inactive	Not Active	inactive	inactive	inactive	inactive	–
Nc1ccc(-c2cn(Cc3cn(-c4ccccc4)nc3-c3ccccc3)nn2)cc1	inactive	inactive	inactive	inactive	inactive	inactive	inactive	inactive	Not Active	inactive	inactive	inactive	inactive	–
O=C([O-])Cc1ccccc1Nc1c(Cl)cccc1Cl.[Na+] [DICLOFENAC SODIUM]	–	93.1%	–	–	–	66.4%	–	–	53.7 µg/mL	–	–	–	–	–
